Data set [1] has as its system Rattus norvegicus. The data set is described as follows: Antiinflammatory activity in Freund's complete adjuvant-induced Lewis rat arthritis model assessed as reduction in paw swelling at 25 mg/kg/day, po qd for 21 days. In kind it is functional, organism-based. The procedure, abridged:
(§1)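 Male Lewis rats were inoculated with Mycobacterium butyricum in incomplete Freund's adjuvant. Oral dosing was daily and preventative, running from day 0 to day 21. Onset and progression of arthritis were followed, and ED50 was estimated from the dose response.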

Data set [2] can be described thus: AUC in Sprague-Dawley rat at 10 mg/kg, po. More on the design: dose 10 mg/kg, route oral. Conditions: plasma. In kind it is ADME, organism-based. The essentials: (§2)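 Male Sprague-Dawley rats received a single intravenous (1 mg/kg) or oral (10 or 50 mg/kg) dose. Plasma pharmacokinetic parameters were derived from these profiles.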
Data set [3] can be described thus: Cmax in Sprague-Dawley rat at 10 mg/kg, po. In kind it is ADME, organism-based. The arrangement: dose 10 mg/kg, route oral. Conditions: in vivo. The essentials: as §2
The target in data set [4] is T1, Mineralocorticoid receptor (Homo sapiens, UniProt P08235).
T1 sequence (P08235 whole entry): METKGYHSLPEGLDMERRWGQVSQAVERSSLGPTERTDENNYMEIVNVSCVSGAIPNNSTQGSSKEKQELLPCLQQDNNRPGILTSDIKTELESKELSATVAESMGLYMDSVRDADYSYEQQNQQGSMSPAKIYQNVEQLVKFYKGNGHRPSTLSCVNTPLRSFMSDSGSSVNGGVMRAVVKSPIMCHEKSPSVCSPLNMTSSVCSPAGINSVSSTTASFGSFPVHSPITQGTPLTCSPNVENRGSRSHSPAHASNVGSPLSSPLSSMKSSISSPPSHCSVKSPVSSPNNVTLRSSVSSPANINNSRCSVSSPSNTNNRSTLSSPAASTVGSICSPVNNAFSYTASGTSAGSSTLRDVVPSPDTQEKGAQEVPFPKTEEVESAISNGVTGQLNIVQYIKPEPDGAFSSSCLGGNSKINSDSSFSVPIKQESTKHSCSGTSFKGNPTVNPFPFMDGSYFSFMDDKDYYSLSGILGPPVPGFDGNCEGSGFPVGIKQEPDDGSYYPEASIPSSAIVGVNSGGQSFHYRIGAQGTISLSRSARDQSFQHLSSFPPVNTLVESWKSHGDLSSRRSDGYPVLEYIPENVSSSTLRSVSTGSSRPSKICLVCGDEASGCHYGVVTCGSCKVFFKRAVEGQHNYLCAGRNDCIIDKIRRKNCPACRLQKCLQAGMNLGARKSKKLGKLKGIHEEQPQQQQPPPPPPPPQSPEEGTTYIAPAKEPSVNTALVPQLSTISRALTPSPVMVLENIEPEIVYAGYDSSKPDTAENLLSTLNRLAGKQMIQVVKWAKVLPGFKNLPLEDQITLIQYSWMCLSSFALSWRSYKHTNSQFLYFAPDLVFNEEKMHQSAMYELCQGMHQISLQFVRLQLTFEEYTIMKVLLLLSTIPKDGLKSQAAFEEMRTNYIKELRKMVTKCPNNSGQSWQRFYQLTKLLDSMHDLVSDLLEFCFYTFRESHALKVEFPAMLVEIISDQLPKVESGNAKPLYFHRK
Nature of the data set: Agonist activity at human mineralocorticoid receptor expressed in human A549 cells by fluorescence polarization assay. In kind it is functional, cell-based.

The target of data set [5] is T2, Estrogen receptor (Homo sapiens, UniProt P03372).
T2 sequence (P03372 whole entry): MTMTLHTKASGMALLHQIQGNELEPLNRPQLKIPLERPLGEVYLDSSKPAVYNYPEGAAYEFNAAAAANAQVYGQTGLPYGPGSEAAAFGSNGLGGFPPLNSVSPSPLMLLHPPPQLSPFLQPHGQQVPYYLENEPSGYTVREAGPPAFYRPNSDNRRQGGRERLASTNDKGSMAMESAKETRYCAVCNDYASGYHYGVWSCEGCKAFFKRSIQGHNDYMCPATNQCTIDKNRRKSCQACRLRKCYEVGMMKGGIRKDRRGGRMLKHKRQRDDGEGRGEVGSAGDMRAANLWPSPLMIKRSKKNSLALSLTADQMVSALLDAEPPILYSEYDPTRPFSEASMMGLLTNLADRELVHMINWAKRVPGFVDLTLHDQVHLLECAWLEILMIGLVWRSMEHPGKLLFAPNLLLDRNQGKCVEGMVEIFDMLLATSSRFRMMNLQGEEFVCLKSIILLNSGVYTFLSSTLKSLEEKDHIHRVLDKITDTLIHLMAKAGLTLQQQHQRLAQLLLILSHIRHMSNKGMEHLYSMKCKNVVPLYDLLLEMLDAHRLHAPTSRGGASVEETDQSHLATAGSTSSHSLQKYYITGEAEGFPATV
The data set is described as follows: Displacement of fluorescently labeled ligand from ERalpha receptor by fluorescence polarization assay. The essentials: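 Binding was measured by fluorescence polarization competition between compound and a fluorescent ligand for full-length receptor or ligand-binding domain. Values are means of at least two experiments.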

The test system of data set [6] is Rattus norvegicus. Nature of the data set: Antiinflammatory activity in Freund's complete adjuvant-induced Lewis rat arthritis model assessed as reduction in paw swelling at 50 mg/kg/day, po qd for 21 days. In kind it is functional, organism-based. The essentials: as §1

Calls of active or inactive are those of the source. The calls are words filed in the database; no cut-off is given here. Some results are limits rather than exact numbers.

As for `CCN(C)C(=O)c1ccc(-c2ccc3c(n2)Oc2ccccc2[C@@H]3C(C)(C)C(=O)Nc2nncs2)cc1F`, in data set [1], the result was Active. The molecule also returned an exposure (AUC) in data set [2] of 904 ng·h/mL. This molecule also returned a Cmax in data set [3] of 351 ng/mL. The same molecule registered a concentration for a half-maximal effect (EC50) in data set [4] greater than 5 µM. The Ki in data set [5] was greater than 75 µM.
Molecule `CN(C)C(=O)c1ccc(-c2ccc3c(n2)Oc2ccccc2[C@H]3C(C)(C)C(=O)Nc2nncs2)cc1F` came in with an AUC in data set [2] of 673 ng·h/mL. This molecule also had a Cmax in data set [3] of 285 ng/mL. In data set [6], the result was Active. In data set [4], the 50% effective concentration (EC50) was greater than 5 µM. The same molecule returned a Ki in data set [5] greater than 75 µM.

Usually AUC stands for concentration integrated over time. Read a high AUC as more exposure. As usually defined, the Cmax is the peak of the concentration-time curve. What is called EC50 is the midpoint of the concentration-response curve. In general, Ki refers to a dissociation constant, usually derived from enzyme kinetics or from competition with a known ligand. Low values mean higher affinity, high ones lower affinity.
